Assay results reported in ChEMBL document CHEMBL1147862, “Studies on synthesis and pharmacological activities of 3,6-disubstituted-1,2,4-triazolo[3,4-b]-1,3,4-thiadiazoles and their dihydro analogues” (2007).

What was measured:
Type in all cases: functional
Bacillus subtilis [1] = test: Antibacterial activity against Bacillus subtilis at 20 ug/ml by agar plate diffusion technique; conditions: read-out: IZ
Bacillus subtilis [2] = test: Antibacterial activity against Bacillus subtilis at 30 ug/ml by agar plate diffusion technique; conditions: read-out: IZ
Rattus norvegicus [3] = test: Antiinflammatory activity in Wistar Albino rat assessed as inhibition of carrageenan-induced paw oedema at 20 mg/kg after 1 hr relative to control
Outline: (§1)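 Wistar albino rats, 150–200 g, six per group, dosed orally with a 20 mg/kg suspension; control gets 0.1 ml 1% gum acacia. After 30 min, 0.1 ml 1% carrageenan in saline is injected subplantar into the right hind paw. Paw volume is read by plethysmograph at 0–4 h. Inhibition = 100(1 − Vtest/Vcontrol) on mean volume increase.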

Candida albicans [4] = test: Antifungal activity against Candida albicans at 10 ug/ml by paper disc method; conditions: read-out: IZ
Aspergillus niger [5] = test: Antifungal activity against Aspergillus niger at 20 ug/ml by paper disc method; conditions: read-out: IZ
Bacillus subtilis [6] = test: Antibacterial activity against Bacillus subtilis at 10 ug/ml by agar plate diffusion technique; conditions: read-out: IZ
Rattus norvegicus [7] = test: Antiinflammatory activity in Wistar Albino rat assessed as inhibition of carrageenan-induced paw oedema at 20 mg/kg after 2 hrs relative to control; outline: as §1
Mus musculus [8] = test: Analgesic activity in Swiss mouse assessed as increase in reaction time at 20 mg/kg, po after 90 mins by Eddy's hot plate technique
Outline: (§2)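 Swiss mice of either sex, 25–35 g, placed one at a time on a hot plate held at 55 °C. End point is paw licking or jumping, whichever comes first, with a 15 s cut-off to avoid paw injury. Reaction time is recorded and reported as percent increase in reaction time.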

Escherichia coli [9] = test: Antibacterial activity against Escherichia coli at 30 ug/ml by agar plate diffusion technique; conditions: read-out: IZ
Staphylococcus aureus [10] = test: Antibacterial activity against Staphylococcus aureus at 30 ug/ml by agar plate diffusion technique; conditions: read-out: IZ
Escherichia coli [11] = test: Antibacterial activity against Escherichia coli at 10 ug/ml by agar plate diffusion technique; conditions: read-out: IZ
Aspergillus niger [12] = test: Antifungal activity against Aspergillus niger at 10 ug/ml by paper disc method; conditions: read-out: IZ
Pseudomonas aeruginosa [13] = test: Antibacterial activity against Pseudomonas aeruginosa at 10 ug/ml by agar plate diffusion technique; conditions: read-out: IZ
Candida albicans [14] = test: Antifungal activity against Candida albicans at 20 ug/ml by paper disc method; conditions: read-out: IZ
Staphylococcus aureus [15] = test: Antibacterial activity against Staphylococcus aureus at 20 ug/ml by agar plate diffusion technique; conditions: read-out: IZ
Pseudomonas aeruginosa [16] = test: Antibacterial activity against Pseudomonas aeruginosa at 30 ug/ml by agar plate diffusion technique; conditions: read-out: IZ
Mus musculus [17] = test: Analgesic activity in Swiss mouse assessed as increase in reaction time at 20 mg/kg, po after 30 mins by Eddy's hot plate technique; outline: as §2
Mus musculus [18] = test: Analgesic activity in Swiss mouse assessed as increase in reaction time at 20 mg/kg, po after 60 mins by Eddy's hot plate technique; outline: as §2
Rattus norvegicus [19] = test: Antiinflammatory activity in Wistar Albino rat assessed as inhibition of carrageenan-induced paw oedema at 20 mg/kg after 3 hrs relative to control; outline: as §1
Escherichia coli [20] = test: Antibacterial activity against Escherichia coli at 20 ug/ml by agar plate diffusion technique; conditions: read-out: IZ
Aspergillus niger [21] = test: Antifungal activity against Aspergillus niger at 30 ug/ml by paper disc method; conditions: read-out: IZ
Candida albicans [22] = test: Antifungal activity against Candida albicans at 30 ug/ml by paper disc method; conditions: read-out: IZ
Staphylococcus aureus [23] = test: Antibacterial activity against Staphylococcus aureus at 10 ug/ml by agar plate diffusion technique; conditions: read-out: IZ
Pseudomonas aeruginosa [24] = test: Antibacterial activity against Pseudomonas aeruginosa at 20 ug/ml by agar plate diffusion technique; conditions: read-out: IZ
Rattus norvegicus [25] = test: Antiinflammatory activity in Wistar Albino rat assessed as inhibition of carrageenan-induced paw oedema at 20 mg/kg after 4 hrs relative to control; outline: as §1

Row | Structure (SMILES) | zone of inhibition at 20 µg/mL (Bacillus subtilis [1]) [mm] | zone of inhibition at 30 µg/mL (Bacillus subtilis [2]) [mm] | inhibition in vivo at 20 mg/kg (Rattus norvegicus [3]) [%] | zone of inhibition at 10 µg/mL (Candida albicans [4]) [mm] | zone of inhibition at 20 µg/mL (Aspergillus niger [5]) [mm] | zone of inhibition at 10 µg/mL (Bacillus subtilis [6]) [mm] | inhibition in vivo at 20 mg/kg (Rattus norvegicus [7]) [%] | Activity (Mus musculus [8]) [%] | zone of inhibition at 30 µg/mL (Escherichia coli [9]) [mm] | zone of inhibition at 30 µg/mL (Staphylococcus aureus [10]) [mm] | zone of inhibition at 10 µg/mL (Escherichia coli [11]) [mm] | zone of inhibition at 10 µg/mL (Aspergillus niger [12]) [mm] | zone of inhibition at 10 µg/mL (Pseudomonas aeruginosa [13]) [mm] | zone of inhibition at 20 µg/mL (Candida albicans [14]) [mm] | zone of inhibition at 20 µg/mL (Staphylococcus aureus [15]) [mm] | zone of inhibition at 30 µg/mL (Pseudomonas aeruginosa [16]) [mm] | Activity (Mus musculus [17]) [%] | Activity (Mus musculus [18]) [%] | inhibition in vivo at 20 mg/kg (Rattus norvegicus [19]) [%] | zone of inhibition at 20 µg/mL (Escherichia coli [20]) [mm] | also measured
1 | COc1ccc2[nH]c(C)c(Cc3nn4c(-c5ccoc5C)nnc4s3)c2c1 | 8.38 | 13.2 | 19.7 | 5.04 | 9.06 | 4.6 | 24.8 | 33.49 | 13.8 | 13.3 | 5.12 | 5.14 | 4.92 | 9.86 | 9.12 | 14.6 | 9.18 | 23.17 | 29.4 | 9.1 | zone of inhibition at 30 µg/mL (Aspergillus niger [21]): 12.4 mm; zone of inhibition at 30 µg/mL (Candida albicans [22]): 13.1 mm; zone of inhibition at 10 µg/mL (Staphylococcus aureus [23]): 4.89 mm; zone of inhibition at 20 µg/mL (Pseudomonas aeruginosa [24]): 8.14 mm; inhibition in vivo at 20 mg/kg (Rattus norvegicus [25]): 31.2%
2 | COc1ccc(Cl)c(-c2nnc3n2NC(c2ccc[nH]2)S3)c1 (stereo not given) | 4 | 8.33 | 12.8 | 4.61 | 9.17 | 1.67 | 15.2 | 21.1 | 14.3 | 8.33 | 4.71 | 4.89 | 1.33 | 8.82 | 4.33 | 8 | 4.86 | 14.48 | 18.4 | 7.9 | zone of inhibition at 30 µg/mL (Aspergillus niger [21]): 12.3 mm; zone of inhibition at 30 µg/mL (Candida albicans [22]): 13.4 mm; zone of inhibition at 10 µg/mL (Staphylococcus aureus [23]): 1.33 mm; zone of inhibition at 20 µg/mL (Pseudomonas aeruginosa [24]): 4.33 mm; inhibition in vivo at 20 mg/kg (Rattus norvegicus [25]): 20.6%
3 | COc1ccc(Cl)c(-c2nnc3sc(Cc4c[nH]c5ccc(OC)cc45)nn23)c1 | 8.79 | 13.2 | 6.1 | 5.44 | 10.1 | 4.76 | 14.4 | 31.48 | 13.2 | 13.7 | 5.1 | 5.38 | 4.83 | 9.2 | 8.52 | 12.8 | 13.69 | 23.76 | 21.4 | 8.39 | zone of inhibition at 30 µg/mL (Aspergillus niger [21]): 12.2 mm; zone of inhibition at 30 µg/mL (Candida albicans [22]): 11.2 mm; zone of inhibition at 10 µg/mL (Staphylococcus aureus [23]): 4.58 mm; zone of inhibition at 20 µg/mL (Pseudomonas aeruginosa [24]): 9.18 mm; inhibition in vivo at 20 mg/kg (Rattus norvegicus [25]): 33.9%
4 | Cc1occc1-c1nnc2sc(-c3ccnc(F)c3)nn12 | 14.8 | 19.9 | 16.7 | 8.82 | 13 | 8.12 | 18.2 | 16.43 | 20.8 | 20.2 | 8.54 | 7.36 | 8.39 | 16.6 | 14.2 | 21.3 | 4.13 | 6.2 | 20.4 | 14.3 | zone of inhibition at 30 µg/mL (Aspergillus niger [21]): 22.7 mm; zone of inhibition at 30 µg/mL (Candida albicans [22]): 23.8 mm; zone of inhibition at 10 µg/mL (Staphylococcus aureus [23]): 7.9 mm; zone of inhibition at 20 µg/mL (Pseudomonas aeruginosa [24]): 15.2 mm; inhibition in vivo at 20 mg/kg (Rattus norvegicus [25]): 24.4%
5 | Cc1occc1-c1nnc2sc(-c3cc(-c4ccccc4)nc4ccccc34)nn12 | 11.8 | 16.9 | 11.8 | 6.27 | 11 | 6.16 | 14.5 | 21.1 | 17.4 | 17.5 | 7.64 | 5.92 | 7.12 | 14.8 | 12.7 | 17.3 | 4.86 | 14.48 | 16.4 | 13.2 | zone of inhibition at 30 µg/mL (Aspergillus niger [21]): 17.7 mm; zone of inhibition at 30 µg/mL (Candida albicans [22]): 19.4 mm; zone of inhibition at 10 µg/mL (Staphylococcus aureus [23]): 6.18 mm; zone of inhibition at 20 µg/mL (Pseudomonas aeruginosa [24]): 12 mm; inhibition in vivo at 20 mg/kg (Rattus norvegicus [25]): 24.4%
6 | COc1ccc(Cl)c(-c2nnc3sc(-c4cc(C)nc5ccccc45)nn23)c1 | 11.1 | 16.4 | 8.68 | 6.18 | 12.6 | 7.06 | 20.2 | 21.06 | 16.7 | 16.1 | 5.16 | 5.62 | 5.31 | 13.8 | 12.1 | 16.1 | 7.6 | 12.65 | 24.1 | 9.12 | zone of inhibition at 30 µg/mL (Aspergillus niger [21]): 18.5 mm; zone of inhibition at 30 µg/mL (Candida albicans [22]): 18.8 mm; zone of inhibition at 10 µg/mL (Staphylococcus aureus [23]): 6.89 mm; zone of inhibition at 20 µg/mL (Pseudomonas aeruginosa [24]): 10.3 mm; inhibition in vivo at 20 mg/kg (Rattus norvegicus [25]): 27.4%
